# Assay results of several laboratories.
# Compare with care: the assays were run in different laboratories.
# Target: Serine/threonine-protein kinase PAK 5 (PAK5, Homo sapiens, UniProt Q9P286)
SMILES,read-out,action,technique,tested at,endpoint,result
Nc1nc(Nc2ccc(S(N)(=O)=O)cc2)nn1C(=O)c1c(F)cccc1F,cell-free assay,,,0.5 µM,remaining signal,85.4%
CCN(CC)c1ccc(C2=NNC(=O)CC2C)cc1[N+](=O)[O-] (centres unmarked),enzyme activity,inhibitor,,10 µM,remaining activity,5%
Oc1cccc(-c2nc(N3CCOCC3)c3oc4ncccc4c3n2)c1,enzyme activity,inhibitor,,10 µM,remaining activity,112%
C[C@H]1CCN(c2nccc(-c3cnn4ncccc34)n2)C1,binding,,,1 µM,remaining binding,100%
CCS(=O)(=O)c1cc2cc(C[C@](O)(CC(C)(C)c3ccc(F)cc3C(N)=O)C(F)(F)F)[nH]c2cn1,cell-free assay,,competition with immobilised ligand,1 µM,remaining binding,100%
CCOc1cc(-c2nncn2C)ccc1Nc1ncc2cc(C)nc(NCC(C)(C)C)c2n1,enzyme activity,inhibitor,FRET,1 µM,inhibition,< 15%
Nc1nc(NC2CCCCC2)sc1C(=O)c1ccccc1,enzyme activity,inhibitor,,10 µM,remaining activity,103%
CCCS(=O)(=O)Nc1ccc(F)c(C(=O)c2c[nH]c3ncc(-c4ccc(Cl)cc4)cc23)c1F,enzyme activity,inhibitor,,1 µM,inhibition,< 10%
C[C@@H]1CN(c2cc(-c3nn(C)c4ccc(OC5(C)CC5)cc34)ncn2)C[C@H](C)O1,cell-free assay,,competition with immobilised ligand,1 µM,remaining binding,84%
CS(=O)(=O)CCNCc1ccc(-c2ccc3ncnc(Nc4ccc(OCc5cccc(F)c5)c(Cl)c4)c3c2)o1,cell-free assay,,,0.5 µM,remaining signal,98.5%
O=C(Nc1cnn(-c2csc(C(=O)NC3COC3)c2)c1)Nc1c(F)cccc1Cl,enzyme activity,inhibitor,,5 µM,remaining activity,92.9%
COCCOc1nc(-c2ccc(Cl)nc2)nc2c1CN(C(=O)c1ncn3ccccc13)CC2,cell-free assay,,competition with immobilised ligand,0.1 µM,remaining binding,100%
CCN(CC)CCNC(=O)c1c(C)[nH]c(/C=C2\C(=O)Nc3ccc(F)cc32)c1C,enzyme activity,inhibitor,,10 µM,inhibition,55%
COc1cc2ncnc(Nc3ccc(Oc4ccccc4)c(C)c3C)c2cc1OC,enzyme activity,inhibitor,,1 µM,inhibition,3%
Cc1noc([C@H]2C[C@@H](c3ccc(C(F)(F)F)cc3)CN(C(=O)N3CCS(=O)(=O)C3)C2)n1,cell-free assay,,competition with immobilised ligand,1 µM,remaining binding,100%
CNC(=O)c1cc(Oc2ccc(NC(=O)Nc3ccc(Cl)c(C(F)(F)F)c3)cc2)ccn1,enzyme activity,inhibitor,,10 µM,inhibition,-21%
CCC(=O)N[C@@H]1CC[C@H](C(=O)N(C)c2ccc(-c3nc4ccccc4o3)cc2)C1,cell-free assay,,competition with immobilised ligand,1 µM,remaining binding,100%
CN1CC(Oc2cnc(C#N)cc2-c2ccn3nc(NC(=O)C4CC4)cc3c2)C1,enzyme activity,inhibitor,,1 µM,inhibition,3%
FC(F)(F)c1ccc2c(c1)nc(-c1cccnc1)n2C1CC1,cell-free assay,,competition with immobilised ligand,1 µM,remaining binding,100%
CC/C(=N\NC(=O)NCc1cccc(O)c1)c1ccc(O)c(C)c1O,enzyme activity,inhibitor,,0.1 µM,inhibition,-3.9%
COc1cc(Cl)c(C(=O)N[C@@H](CN[C@H]2CC[C@@H](N)CC2)Cc2ccc(C#N)cc2)cc1-c1ccc(CN[C@H](C)c2ccc(C)cc2)o1,enzyme activity,inhibitor,,1 µM,remaining activity,103%
O=C(O)[C@H]1[C@H](Cn2nnc3ccccc3c2=O)CC[C@@H]1C(=O)c1ccc(OCCC2CCOCC2)cc1,cell-free assay,,competition with immobilised ligand,1 µM,remaining binding,98%
FC(F)(F)Oc1cccc(-c2cnc3ccc(-c4ccncc4)nn23)c1,enzyme activity,inhibitor,radiometric,1 µM,activity vs control,72%
COc1ccc2cc(OCC3(C(=O)O)CN(C(=O)c4ccc(F)cc4)C3)ccc2c1,cell-free assay,,competition with immobilised ligand,1 µM,remaining binding,100%
CC(C)(C)c1nc2c(s1)c1nc(N)ncc1c1ccc(NS(=O)(=O)c3c(F)cccc3F)c(F)c12,enzyme activity,inhibitor,radiometric,1 µM,remaining activity,77%
Cc1sc(C(=O)NC2COC2)cc1-n1cc(NC(=O)Nc2c(F)cccc2Cl)cn1,enzyme activity,inhibitor,,10 µM,remaining activity,103%
Nc1nc(Nc2ccccc2)sc1C(=O)c1c(F)cccc1F,enzyme activity,inhibitor,,10 µM,remaining activity,66%
O=C1Nc2ccc(Cl)cc2C1=Cc1cc(Cl)c(O)c(Cl)c1,cell-free assay,,,0.5 µM,remaining signal,91.5%
Cn1c(=O)n(-c2ccc(C(C)(C)C#N)cc2)c2c3cc(-c4cnc5ccccc5c4)ccc3ncc21,enzyme activity,inhibitor,,10 µM,remaining activity,90%
